# An excerpt weighted towards active compounds, which were near 3.7% of everything screened.
# Exocytosis inh: LAMP-1 surface exposure blockers, TALL-104 cells – cell-based, flow cytometry, MLPCN library, primary screen; TALL-104 LAMP-1 surface exposure; cells stimulated with thapsigargin and PMA; inhibition, % at 10 µM; hit rate 0.66% among 360,000; AID 651702, 2012;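 active = inhibition above about 55%, limit read from the data; inconclusive = no clear call, values can overlap the other calls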
# MC4R antag cAMP: MC4R antagonists of cAMP signaling, primary screen, cell-based, TR-FRET, antagonist arm of biased-ligand search; Melanocortin receptor 4 (Homo sapiens), P32245; MC4R-expressing cells, MTII-stimulated cAMP, LANCE TR-FRET; hit rate 0.48% among 360,000; inhibition, % at 6.5 µM;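 active = inhibition above its plate's cutoff, the mean of tested wells on that plate plus 3 SD, cut at about 29% in these data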;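 note: 0% = Melanotan II alone and 100% = Melanotan II plus saturating MCL0020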
# Target sequence (P32245 whole entry, looked up): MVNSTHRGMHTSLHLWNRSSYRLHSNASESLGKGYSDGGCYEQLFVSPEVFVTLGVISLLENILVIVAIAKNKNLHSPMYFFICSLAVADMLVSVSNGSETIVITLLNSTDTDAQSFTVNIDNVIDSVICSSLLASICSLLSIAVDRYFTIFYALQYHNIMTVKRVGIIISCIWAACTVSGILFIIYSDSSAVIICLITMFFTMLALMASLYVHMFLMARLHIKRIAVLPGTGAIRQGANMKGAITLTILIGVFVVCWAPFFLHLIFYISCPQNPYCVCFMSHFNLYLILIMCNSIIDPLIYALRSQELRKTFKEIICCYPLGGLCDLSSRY
#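 System – human MC4R-expressing U2OS cells · Also added – Melanotan II · Dosing – one concentration, 6.5 µM nominal · Timing – 30-min compound, 1-h challenge, 1-h detection, room temperature · Measured by – Eu-cAMP/anti-cAMP TR-FRET, emission 671 nm · Replicates – singlicate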
# MC4R barr agon: MC4R agonists recruiting beta-arrestin, primary screen, cell-based, luminescence, agonist arm of biased-ligand search; hit rate 0.98% among 360,000; activation, % at 8.9 µM; Melanocortin receptor 4 (Homo sapiens), P32245; U2OS MC4R beta-arrestin complementation; percent of melanotan II response, DMSO zero; AID 540308, 2011;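 active = activation above a per-plate cutoff, the mean activation of sample wells on that plate plus 3 SD, cut at about 8% in these data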
# EBI2 antag: EBI2 receptor antagonists, beta-arrestin recruitment, primary screen, cell-based, luminescence, 7a,25-OHC stimulation, uHTS; inhibition, % at 5 µM; hit rate 0.81% among 360,000; G-protein coupled receptor 183 (Homo sapiens), P32249; 7a,25-OHC stimulated; in the data active = inhibition above about 38%;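 note: enzyme fragment complementation signal reports receptor beta-arrestin coupling in cells; 0% = agonist plus DMSO wells and 100% = wells without agonist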
# Myeloid diff 2: induction of myeloid progenitor differentiation, primary screen, cell-based, flow cytometry, MLPCN library | ER-HoxA9 myeloid progenitors, lysozyme-GFP differentiation | calls only at 10 µM | AID 624256, 2012 | hit rate 1% among 360,000;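 active = normalized GFP-positive differentiation at or above the plate's own cutoff, the solvent-only control mean plus 3 SD; inconclusive = no clear call, values can overlap the other calls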;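 note: cells exposed to compound for four days before flow analysis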
# EBI2 antag conf: EBI2 antagonist hit retest, beta-arrestin, confirmation, cell-based, single concentration, luminescence, 7a,25-OHC stimulation | 7a,25-OHC antagonism | shares compounds with EBI2 antag | inhibition, % at 5 µM | hit rate 29% among 2,400;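 active = inhibition of at least 50%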
# EBI2 ag: EBI2 agonist activity of antagonist hits, confirmation, counter-screen for EBI2 antagonist project, cell-based, single concentration, agonist mode, luminescence; shares compounds with EBI2 antag; EBI2-expressing cells, 60 min; 0% vehicle, 100% 7α,25-dihydroxycholesterol control; activation, % at 5 µM; 2,400 tested, under 10 active; AID 652000, 2013;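 active = activation of at least 50%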
# bGal cs: E. coli beta-galactosidase enzyme inhibition, confirmation, counter-screen for EBI2 antagonist project, biochemical, luminescence, single concentration. hit rate 1% among 2,400. shares compounds with EBI2 antag. inhibition, % at 5 µM. AID 652176, 2013. purified beta-galactosidase, luminescent Galacton Star, 15 min;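 active = replicate-average signal at least 3 plate SD below neutral wells, shown as high inhibition, flagging enzyme-inhibiting false positives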;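 note: 0% = DMSO wells with enzyme and 100% = wells lacking enzyme; higher means stronger loss of beta-gal luminescence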
# An asterisk follows results filed as active; i = inactive; ? = inconclusive; . = no result given.
SMILES,Exocytosis inh,MC4R antag cAMP,MC4R barr agon,EBI2 antag,Myeloid diff 2,EBI2 antag conf,EBI2 ag,bGal cs
COc1ccccc1-c1cc(C(F)(F)F)c(C#N)c(=O)[nH]1,2,7,1,3,i,.,.,.
CCn1c(N2CCN(C(=O)/C=C/c3ccccc3)CC2)nc2ccccc21,-2,-3,0,86*,i,56*,-2,-5
S=C(NCC1CCCO1)N1CCN(c2nc(-c3ccc(Cl)cc3)cs2)CC1 (stereo not given),16,13,0,86*,i,66*,2,5
COc1ccc(S(=O)(=O)N2CCN(CCOc3ccc(Br)cc3)CC2)cc1OC,2,10,1,58*,i,16,0,-14
COc1ccc(CNC(=O)N2CCN(S(=O)(=O)c3ccc(C)cc3C)CC2)cc1,-6,0,0,63*,i,39,-1,-17
O=C1OC(c2ccccc2)Cc2cc(C(=O)N3CCN(c4ccc(F)cc4)CC3)ccc21 (stereo not given),3,4,-1,90*,i,58*,1,8
COc1ccc(/C=C/C(=O)NCC(=O)N/N=C/c2ccc(OC)cc2)cc1,0,0,-2,62*,i,44,1,0
Cn1cc(CN2CCC(N3CCNC(=O)CC3)CC2)c(-c2ccccc2F)n1,-1,10,0,-8,i,.,.,.
CC(=O)Nc1cc(-c2ccc(C(=O)N3CCOCC3)cc2)cn2c(-c3cccc(C(F)(F)F)c3)cnc12,-7,20,5,23,i,.,.,.
COC(=O)c1ccc(/C=N/NC(=O)CC(=O)NCc2cccnc2)cc1,-1,11,-2,0,i,.,.,.
COc1ccc(-c2cccc(NC(=O)COc3ccc(Cl)cc3)c2)nn1,0,3,0,1,i,.,.,.
O=C(c1cc2cc(F)ccc2[nH]1)N1CCN(Cc2ccc3c(c2)OCO3)CC1,4,-9,5,93*,i,79*,2,1
CCOC(=O)c1c(C)[nH]c(C)c1C(=O)COC(=O)CCOc1ccccc1OC,1,-7,-1,-1,i,.,.,.
Cc1ccc(N(CC(=O)NCCSc2nc3ccccc3s2)S(=O)(=O)c2ccccc2)c(C)c1,43,18,-1,46*,i,14,0,2
COc1ccc(CN(Cc2ccc(OC)cc2)S(=O)(=O)c2ccc(-n3cnnn3)c(C)c2)cc1,-6,2,0,45*,i,6,-2,-13
Nc1[nH]c(C(=O)c2ccccc2)c(-c2ccccc2C(F)(F)F)c1C(=O)NCc1ccc(F)cc1,8,.,.,-11,i,.,.,.
CC(NC(=O)CCCOc1ccc(Cl)cc1)c1ccccc1 (stereo not given),10,-1,0,44*,i,10,-1,-11
Cc1ccc2nc3sc(C(=O)N4CCCc5ccccc54)c(N)c3cc2c1,16,-4,-3,54*,i,55*,0,10
Clc1ccc(OCc2nnnn2-c2ccccc2)cc1,1,5,-1,79*,i,54*,2,4
O=C(O)COc1ccc(NC(=O)c2ccc3c(c2)C(=O)N(Cc2ccccc2)C3=O)cc1,2,-1,-5,-1,i,.,.,.
CCOc1ccc(N2CC(C(=O)Nc3ccc(S(=O)(=O)NCC4CCCO4)cc3)CC2=O)cc1 (stereo not given),9,12,-1,51*,i,27,1,7
O=C(NCC1CCCCC1)c1ccc2nc([C@@H]3O[C@H](CO)[C@@H](O)[C@H]3O)[nH]c2c1,0,15,3,-5,i,.,.,.
COCCCNc1nc2ccccc2nc1NS(=O)(=O)c1cccc(Cl)c1,2,3,1,6,i,.,.,.
CC(C)Oc1cc(F)ccc1-c1cc(C(=O)Nc2ccc(C(C)C)cc2)[nH]n1,0,15,6,54*,i,47,1,1
COc1ccc(/C=N/Nc2cc(N3CCCC3)nc(N3CCCC3)n2)cc1,72*,-1,1,60*,i,33,3,7
SMILES,Exocytosis inh,MC4R antag cAMP,MC4R barr agon,EBI2 antag,Myeloid diff 2,EBI2 antag conf,EBI2 ag,bGal cs
CCC1(CC)NC(=O)N(CC(=O)OC(C)C(=O)Nc2ccccc2OC)C1=O (stereo not given),-3,12,-1,-4,i,.,.,.
CCOc1ccc(OCC)c(NC(=O)CSc2nc3cccnc3n2C)c1,-2,1,-1,0,i,.,.,.
CCOC(=O)CN(C(=O)COc1ccc2c(C)cc(=O)oc2c1)c1ccc(OCC)cc1,3,-3,0,7,i,.,.,.
c1ccc(CCNc2ncnc3scc(C4COc5ccccc5O4)c23)cc1 (stereo not given),5,-5,2,87*,i,55*,1,-1
Cc1ccc(NC(=O)c2ccccc2CCc2ccccc2)c(C)c1,0,8,4,9,i,.,.,.
F[B-](F)(F)c1cncc2ccccc12,-2,-12,4,-7,i,.,.,.
Cc1cccc(NC(=O)CCc2nc3sc4c(c3c(=O)[nH]2)CCCC4)n1,7,5,-2,-4,i,.,.,.
CCCc1nc(SCC(=O)NNC(=O)c2ccc(OC)cc2)c2ccccc2n1,1,14,-5,77*,i,45,0,-14
CN(Cc1cccc(Cl)c1Cl)C(=O)c1cccc(S(=O)(=O)N2CCN(Cc3ccccc3)CC2)c1,5,6,-5,54*,?,18,0,-14
OC[C@@H]1CN(Cc2ccc(Cl)cc2)C[C@H](n2cnc3c(NC4CCC4)ncnc32)O1,-7,-3,0,44*,i,26,0,7
O=C(COC(=O)c1c[nH]c(=O)[nH]c1=O)Nc1ccccc1Br,-4,21,-1,6,i,.,.,.
CN1OC[C@@H]2CN(C(=O)Nc3ccccc3)[C@H](c3ccc(N4CCCCC4)cc3)C[C@@H]21,0,.,.,-4,i,.,.,.
O=C(/C=C/c1ccccc1)N1CCN(C(=O)c2ccco2)CC1,3,-2,2,63*,i,49,1,10

# Screens deposited in PubChem by several laboratories.
